Entries after “also recorded” stand apart in the source; their conditions may differ.
Assays:
ATM [1] = target: T1, ATM (Homo sapiens, UniProt Q13315); assay: Biochemical inhibition of ATR and related kinases
DNA-PK [2] = target: T2, DNA-PK (Homo sapiens, UniProt P78527); assay: Biochemical inhibition of ATR and related kinases
mTOR = mTOR (Homo sapiens, UniProt P42345); assay: Biochemical inhibition of ATR and related kinases
PI3Kγ = PI3Kγ (Homo sapiens, UniProt P48736); assay: Biochemical inhibition of ATR and related kinases
Sequence of PI3Kγ (P48736 whole entry, species assumed): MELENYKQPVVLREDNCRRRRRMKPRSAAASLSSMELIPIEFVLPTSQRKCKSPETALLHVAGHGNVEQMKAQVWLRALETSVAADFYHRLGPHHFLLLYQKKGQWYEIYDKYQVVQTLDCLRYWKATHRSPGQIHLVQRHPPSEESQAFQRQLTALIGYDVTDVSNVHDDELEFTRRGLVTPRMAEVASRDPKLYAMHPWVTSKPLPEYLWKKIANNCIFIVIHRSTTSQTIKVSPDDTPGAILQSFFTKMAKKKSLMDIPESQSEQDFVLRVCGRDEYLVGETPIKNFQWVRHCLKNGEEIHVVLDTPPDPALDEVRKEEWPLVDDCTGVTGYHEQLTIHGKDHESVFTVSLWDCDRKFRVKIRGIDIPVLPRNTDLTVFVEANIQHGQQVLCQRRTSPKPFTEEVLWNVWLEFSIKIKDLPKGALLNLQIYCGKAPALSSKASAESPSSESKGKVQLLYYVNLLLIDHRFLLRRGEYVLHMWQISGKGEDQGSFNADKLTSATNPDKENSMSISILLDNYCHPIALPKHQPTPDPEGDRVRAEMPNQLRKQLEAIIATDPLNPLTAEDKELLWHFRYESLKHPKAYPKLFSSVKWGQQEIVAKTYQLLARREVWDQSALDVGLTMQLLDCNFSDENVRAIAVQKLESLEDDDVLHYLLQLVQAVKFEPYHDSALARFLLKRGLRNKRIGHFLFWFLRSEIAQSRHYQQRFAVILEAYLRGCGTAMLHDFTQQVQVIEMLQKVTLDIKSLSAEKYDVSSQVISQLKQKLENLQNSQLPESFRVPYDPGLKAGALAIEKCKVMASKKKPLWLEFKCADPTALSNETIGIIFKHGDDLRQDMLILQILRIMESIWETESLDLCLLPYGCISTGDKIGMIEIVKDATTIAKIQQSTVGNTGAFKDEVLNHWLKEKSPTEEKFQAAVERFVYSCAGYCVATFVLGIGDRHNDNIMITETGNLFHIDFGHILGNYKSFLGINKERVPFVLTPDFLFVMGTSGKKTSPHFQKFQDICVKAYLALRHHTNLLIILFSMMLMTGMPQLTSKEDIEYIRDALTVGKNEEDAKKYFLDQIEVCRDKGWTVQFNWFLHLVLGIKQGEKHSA

ATM [3] = target: T1, ATM; assay: Cellular inhibition of ATR and related kinases; format: cell-based
DNA-PK [4] = target: T2, DNA-PK; assay: Cellular inhibition of ATR and related kinases; format: cell-based
phospho-Ser345-Chk1 = assay: Immunoblot for Chk1 phosphorylation; format: cell-based; settings: VE-822 80 nM; gemcitabine 100 nM, XRT 6 Gy; PDAC cells
Method in brief: (§1)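 Lysates were taken 2 h post-XRT or 4 h post-gemcitabine, after cold PBS rinse, in reducing Triton lysis buffer. Phospho-Chk1 antibody was used at 1:1000; β-actin was the loading control.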

[5] = test system: ATM, Chk2 or DNA-PK phosphorylation; assay: Immunoblot for ATM/Chk2 and DNA-PK phosphorylation; format: cell-based; settings: VE-822 80 nmol/L; XRT 6 Gy
[6] = test system: PDAC cells (PSN-1, MiaPaCa-2, PancM); assay: Clonogenic survival assay, pancreatic cancer cells; format: cell-based
[7] = test system: fibroblasts (HFL-1, MRC5); assay: Clonogenic survival assay, normal fibroblasts; format: cell-based, human; settings: VE-822 80 nM
[8] = test system: phospho-Ser345-Chk1 in HFL-1 normal fibroblasts; assay: Phospho-Chk1; format: cell-based, human; settings: VE-822 80 nM
Method in brief: as §1

[9] = test system: human dermal microvascular endothelial cells (HDMECs); assay: Capillary tube formation; format: cell-based; settings: VE-822 80 nM; XRT 6 Gy or gemcitabine 50 nM
[10] = test system: PSN-1 and MiaPaCa-2 cells; assay: Analysis of γH2AX, 53BP1 and Rad51 foci; format: cell-based
[11] = test system: PSN-1 and MiaPaCa-2 cells; assay: Cell-cycle assay; format: cell-based
PSN-1 cells = assay: Apoptosis in vitro assay; format: cell-based; settings: for apoptosis, single agent: VE-822 80 nM or gemcitabine 10 nM, 48 h after XRT time point
Method in brief: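 For PSN-1 cells, gemcitabine (10 nM) was given 24 h pre-XRT, then replaced with fresh medium. […] Cells were analysed at 48 h post-XRT by Annexin V-FITC/PI flow cytometry to separate early apoptotic from necrotic cells.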

[12] = test system: phospho-Ser-345-Chk1 in PSN-1 xenografts; assay: Chk1 phosphorylation; format: in vivo, mice; settings: VE-822 60 mg/kg d0, 1; gemcitabine 100 mg/kg d0; XRT 6 Gy d1; 2 h post-XRT
PSN-1 xenografts = assay: Tumor growth delay, PSN-1 xenografts; format: in vivo, mice
Method in brief: (§2)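 Female Balb/c nude mice were inoculated s.c. with 10^6 cells in serum-free medium plus Matrigel and randomized at ~80 mm3 (day 0). […] Tumor volume was tracked to 600 mm3 (TV600); n=4–5.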

MiaPaCa-2 xenografts = assay: Tumor growth delay, MiaPaCa-2 xenografts; format: in vivo, mice; settings: experiment III
Method in brief: as §2

[13] = Body weight of mice in growth delay experiments; format: in vivo
[14] = test system: small intestine (jejunum); assay: Intestinal damage after abdominal XRT; format: in vivo, mice
[15] = test system: tumor xenograft vessel density; assay: Tumor vessel density; format: in vivo, mice
Method in brief: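 Frozen xenograft tumors were cut into 10-μm sections, treated with 0.3% H2O2 for 20 min, then blocked in TNB for 30 min. Sections were stained 1 h with rat anti-mouse CD31 (1:50), then anti-rat […]. Vessels per field were counted in five random viable 10× fields per tumor, n=4–5 tumors per group.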

[16] = test system: γH2AX in PSN-1 tumor xenografts; assay: SPECT imaging of γH2AX in pancreatic tumor xenografts; format: in vivo, mice
Method in brief: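 111In-DTPA–anti-γH2AX-Tat was injected 2 h before radiation, and SPECT/CT was run at 24 h post-XRT. Tumor uptake came from volume-of-interest analysis as %ID/g; organs were then removed, weighed and counted.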

T1 sequence (Q13315 whole entry, species assumed): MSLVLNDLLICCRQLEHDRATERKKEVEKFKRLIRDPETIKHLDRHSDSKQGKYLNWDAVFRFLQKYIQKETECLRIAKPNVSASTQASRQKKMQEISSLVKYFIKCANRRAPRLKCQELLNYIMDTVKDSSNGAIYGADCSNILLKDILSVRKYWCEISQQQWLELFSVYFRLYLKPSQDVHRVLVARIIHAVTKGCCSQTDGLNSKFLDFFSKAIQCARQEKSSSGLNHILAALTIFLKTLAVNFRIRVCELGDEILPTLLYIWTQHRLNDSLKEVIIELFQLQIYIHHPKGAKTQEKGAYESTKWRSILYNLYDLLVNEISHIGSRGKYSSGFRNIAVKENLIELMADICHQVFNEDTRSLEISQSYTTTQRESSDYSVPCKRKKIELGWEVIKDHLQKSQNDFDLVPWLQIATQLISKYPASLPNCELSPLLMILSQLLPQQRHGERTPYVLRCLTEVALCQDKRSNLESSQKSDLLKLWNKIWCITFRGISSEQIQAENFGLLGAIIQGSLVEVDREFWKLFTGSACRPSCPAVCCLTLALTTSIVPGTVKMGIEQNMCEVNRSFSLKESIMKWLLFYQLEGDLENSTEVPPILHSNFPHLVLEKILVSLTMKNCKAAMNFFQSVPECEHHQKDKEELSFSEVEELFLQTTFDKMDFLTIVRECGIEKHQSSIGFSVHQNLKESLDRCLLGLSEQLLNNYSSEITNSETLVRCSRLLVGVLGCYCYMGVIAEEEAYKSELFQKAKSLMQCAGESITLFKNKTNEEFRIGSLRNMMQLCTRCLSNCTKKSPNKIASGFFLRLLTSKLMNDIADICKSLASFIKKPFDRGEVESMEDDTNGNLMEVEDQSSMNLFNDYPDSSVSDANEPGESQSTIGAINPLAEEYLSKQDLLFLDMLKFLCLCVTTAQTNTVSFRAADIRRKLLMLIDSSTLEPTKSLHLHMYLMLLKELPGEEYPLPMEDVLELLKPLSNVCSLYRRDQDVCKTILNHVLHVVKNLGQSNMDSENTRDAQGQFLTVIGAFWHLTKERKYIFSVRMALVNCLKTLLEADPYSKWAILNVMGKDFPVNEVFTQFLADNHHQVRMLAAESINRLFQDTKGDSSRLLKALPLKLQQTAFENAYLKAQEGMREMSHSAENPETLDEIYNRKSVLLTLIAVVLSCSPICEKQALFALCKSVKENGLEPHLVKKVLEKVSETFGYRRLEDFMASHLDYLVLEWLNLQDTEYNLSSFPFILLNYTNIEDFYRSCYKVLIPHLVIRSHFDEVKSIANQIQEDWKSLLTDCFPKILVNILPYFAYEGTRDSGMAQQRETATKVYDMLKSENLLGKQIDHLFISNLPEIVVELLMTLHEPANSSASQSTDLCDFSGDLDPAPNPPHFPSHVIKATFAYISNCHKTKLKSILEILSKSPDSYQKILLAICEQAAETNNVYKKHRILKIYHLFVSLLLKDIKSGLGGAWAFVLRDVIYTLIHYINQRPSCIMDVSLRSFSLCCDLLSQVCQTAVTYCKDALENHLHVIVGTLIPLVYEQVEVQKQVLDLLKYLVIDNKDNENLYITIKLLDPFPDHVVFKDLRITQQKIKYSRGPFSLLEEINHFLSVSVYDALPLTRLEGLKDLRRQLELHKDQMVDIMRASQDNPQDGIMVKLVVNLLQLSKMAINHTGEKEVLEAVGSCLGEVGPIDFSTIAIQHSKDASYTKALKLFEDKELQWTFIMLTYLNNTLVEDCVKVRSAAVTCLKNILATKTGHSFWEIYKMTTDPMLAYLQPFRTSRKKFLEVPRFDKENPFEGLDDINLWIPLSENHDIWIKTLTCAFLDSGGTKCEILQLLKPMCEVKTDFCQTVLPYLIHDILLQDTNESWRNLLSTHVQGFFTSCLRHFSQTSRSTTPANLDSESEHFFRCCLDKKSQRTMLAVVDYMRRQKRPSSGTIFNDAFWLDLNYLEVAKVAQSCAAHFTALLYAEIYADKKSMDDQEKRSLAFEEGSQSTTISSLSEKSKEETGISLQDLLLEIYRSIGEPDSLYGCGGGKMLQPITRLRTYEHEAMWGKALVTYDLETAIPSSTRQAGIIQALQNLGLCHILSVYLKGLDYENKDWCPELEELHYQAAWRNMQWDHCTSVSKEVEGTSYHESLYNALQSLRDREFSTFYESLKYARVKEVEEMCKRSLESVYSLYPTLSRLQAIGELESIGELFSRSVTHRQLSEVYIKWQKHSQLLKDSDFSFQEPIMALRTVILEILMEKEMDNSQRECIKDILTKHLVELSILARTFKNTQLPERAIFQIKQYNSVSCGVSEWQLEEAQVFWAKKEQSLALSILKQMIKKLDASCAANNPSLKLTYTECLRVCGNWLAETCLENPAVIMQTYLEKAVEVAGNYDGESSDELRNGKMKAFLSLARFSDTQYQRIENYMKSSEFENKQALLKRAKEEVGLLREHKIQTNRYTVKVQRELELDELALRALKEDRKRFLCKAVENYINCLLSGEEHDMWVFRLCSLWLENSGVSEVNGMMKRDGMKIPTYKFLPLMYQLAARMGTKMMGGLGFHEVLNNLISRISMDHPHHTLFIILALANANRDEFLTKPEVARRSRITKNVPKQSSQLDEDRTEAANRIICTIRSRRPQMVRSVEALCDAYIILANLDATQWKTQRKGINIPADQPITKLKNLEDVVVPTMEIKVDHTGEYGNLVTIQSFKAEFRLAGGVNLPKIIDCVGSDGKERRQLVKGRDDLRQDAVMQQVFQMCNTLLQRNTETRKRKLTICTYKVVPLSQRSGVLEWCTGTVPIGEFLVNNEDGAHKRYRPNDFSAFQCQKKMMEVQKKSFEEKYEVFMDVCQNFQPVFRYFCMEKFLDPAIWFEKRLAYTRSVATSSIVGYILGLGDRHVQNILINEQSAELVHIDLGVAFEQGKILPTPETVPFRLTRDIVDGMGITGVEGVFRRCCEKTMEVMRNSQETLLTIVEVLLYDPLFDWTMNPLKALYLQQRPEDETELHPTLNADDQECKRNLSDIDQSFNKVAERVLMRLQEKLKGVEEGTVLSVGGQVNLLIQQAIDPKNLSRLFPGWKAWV

CNCc1ccc(-c2cc(-c3nc(-c4ccc(S(=O)(=O)C(C)C)cc4)cnc3N)on2)cc1 [VE-822]
Ki (ATM [1]): 34 nM | Ki (DNA-PK [2]): > 4000 nM | Ki (mTOR): > 1000 nM | Ki (PI3Kγ): 220 nM | IC50 (ATM [3]): 2600 nM | IC50 (DNA-PK [4]): 18100 nM | phospho-Ser345-Chk1 after gemcitabine, XRT or both (phospho-Ser345-Chk1): reduced phospho-Ser345-Chk1 | ATM, Chk2 or DNA-PK phosphorylation in response to radiation [5]: did not inhibit ATM, Chk2 or DNA-PK phosphorylation | clonogenic survival of irradiated PDAC ([6]; VE-822 80 nM, 1 h before until 18 h post-XRT): decreased survival of irradiated PDAC | reduction of survival after chemoradiotherapy (triple combination) ([6]; gemcitabine 10 or 5 nM 24 h, VE-822 80 nM, XRT 4 Gy): dramatically more after chemoradiotherapy | reduction of survival on adding VE-822 to gemcitabine ([6]; gemcitabine 24 h, then VE-822 80 nM 18 h): 2–3 fold | clonogenic survival of normal fibroblasts after XRT or gemcitabine [7]: did not alter clonogenic survival of fibroblasts | phospho-Ser345-Chk1 after gemcitabine, XRT or chemoradiotherapy [8]: reduced phospho-Ser345-Chk1 | tube formation after XRT or gemcitabine [9]: did not modify tube formation | residual γH2AX and 53BP1 foci ([10]; VE-822 80 nM 1 h before XRT 6 Gy, 24 h post-XRT, vs XRT): increased XRT-induced residual γH2AX and 53BP1 foci | Rad51 foci ([10]; VE-822 80 nM pre-treatment, XRT 6 Gy, 6 h post-XRT): decreased Rad51 foci after XRT | γH2AX, 53BP1 or Rad51 foci, VE-822 alone ([10]; VE-822 alone (data not shown)): no effect on γH2AX, 53BP1 or Rad51 foci | XRT-enriched G2/M-phase-fraction ([11]; VE-822 80 nM + XRT 6 Gy): abrogated by co-treatment with VE-822 | cell-cycle distribution, VE-822 alone ([11]; VE-822 80 nM, 12 h and 24 h): increased the G1-phase-fraction | gemcitabine-induced S-phase arrest ([11]; gemcitabine 10 nM then VE-822 80 nM): not affected by VE-822 | apoptosis, single agent (PSN-1 cells): little effect | apoptosis, combinations of VE-822, XRT and/or gemcitabine (PSN-1 cells; VE-822 80 nM, XRT 6 Gy, gemcitabine 10 nM, strongest in triple combination): enhanced early and late apoptosis | phospho-Ser-345-Chk1 in xenografts after DNA-damaging agents [12]: inhibited phospho-Ser-345-Chk1 in xenografts | tumor growth, VE-822 alone (PSN-1 xenografts; experiment I, 60 mg/kg days 0–5): no effect on tumor growth | TV600 (time to 600 mm^3), XRT plus VE-822 vs XRT alone (PSN-1 xenografts; experiment I, 60 mg/kg for 6 or 4 days, 6 Gy day 1, P<0.001): more than doubled the TV600 of XRT alone | tumor regrowth, VE-822 + fractionated XRT vs fractionated XRT (PSN-1 xenografts; experiment II, 60 mg/kg days 0–5, 5 x 2 Gy days 1–5, P<0.001): significantly delayed regrowth compared with XRT1–5 | radiosensitisation (TV400) with intermittent dosing (PSN-1 xenografts; experiment IV, 15, 30 and 60 mg/kg, days 0, 2 and 4, 6 Gy): dose-dependent radiosensitisation response | tumor growth delay, gemcitabine + XRT + VE-822 vs gemcitabine + XRT (PSN-1 xenografts; experiment V, P<0.001): substantially prolonged the tumor growth delay compared with the Gem0XRT1 group | tumor growth delay, VE-822 + XRT vs XRT (PSN-1 xenografts; experiment V, VE-822 60 mg/kg d1, 3, 5, XRT d1, P<0.05): significantly longer compared with the XRT1 group | TV400, gemcitabine + VE-822 vs gemcitabine alone (PSN-1 xenografts; experiment V, gemcitabine 100 mg/kg d0, VE-822 60 mg/kg d1, 3, 5, P>0.05): did not significantly increase TV400 compared with gemcitabine alone | tumor growth, VE-822 alone vs control (MiaPaCa-2 xenografts; 60 mg/kg days 0–5): no statistical change in tumor growth | tumors that regrew, VE-822 + XRT (MiaPaCa-2 xenografts; 60 mg/kg days 0–5, 6 Gy day 1, n=4): 2/4 | TV600 of regrowing tumors, VE-822 + XRT vs XRT (MiaPaCa-2 xenografts; two regrowing tumors, P<0.001): significantly longer than the TV600 for the XRT1 group | body weight ([13]; growth delay experiment I): No body weight loss | body weight ([13]; growth delay experiment II): no effects on body weight | body weight ([13]; growth delay experiment III): no weight loss | body weight ([13]; growth delay experiment IV): No weight loss | body weight ([13]; growth delay experiment V): no weight loss | villus tip loss and villi length, VE-822 + XRT vs XRT alone ([14]; 60 mg/kg days 0, 2, 4, 6 Gy day 0, day 5): did not increase villus tip loss or villi shortening | body weight loss, combination vs XRT-only ([14]; abdominal XRT 6 Gy): equivalent body weight loss | vessel density, addition of VE-822 and/or XRT to gemcitabine ([15]; growth delay experiment V): did not alter vessel density significantly | vessel density, VE-822 alone or with XRT ([15]; growth delay experiments I-III): did not alter vessel density | tumor uptake of 111In-DTPA–anti-γH2AX-Tat, VE-822 alone ([16]; 60 mg/Kg days 0 and 1): no elevation in uptake | tumor uptake of 111In-DTPA–anti-γH2AX-Tat, VE-822 plus XRT, higher compared with XRT ([16]; 60 mg/Kg days 0 and 1, 6 Gy day 1, 24 h post-XRT, P<0.05): 44%

Nc1ccn([C@@H]2O[C@H](CO)[C@@H](O)C2(F)F)c(=O)n1 [gemcitabine, reference compound]
apoptosis, single agent (PSN-1 cells): increased apoptosis slightly | tumor growth, gemcitabine alone (PSN-1 xenografts; 100 mg/kg i.p. day 0): did not alter tumor growth significantly; also recorded: does not itself lead to tumor growth delay | tumor growth delay, gemcitabine + XRT vs gemcitabine (PSN-1 xenografts; experiment V, P<0.05): increased tumor growth delay compared with Gem0 | vessel density after gemcitabine ([15]; growth delay experiment V): significantly reduced vessel density

— paper PMC3542617 (Cell Death & Disease, 2012)
